Here are results for 23 compounds from ChEMBL document CHEMBL3124882, “Semi-synthesis of acylated triterpenes from olive-oil industry wastes for the development of anticancer and anti-HIV agents” (Eur J Med Chem, 2014).

One assay deals with Protease (Human immunodeficiency virus 1, UniProt Q9YQ12). The experiment in a line: Inhibition of HIV1 recombinant protease expressed in Escherichia coli using Abz-Ala-Arg-Val-Nle-Tyr(NO2)-Glu-Ala-Nle-NH2 as substrate by FRET assay.
The subject of assay [1] is B16-F10. As to the kind of experiment: Induction of apoptosis in mouse B16F10 cells assessed as necrotic cells at 2 X IC50 after 72 hrs by annexin V-FITC/propidium iodide staining-based FACS analysis (reference value: 4.0 +/- 0.6%). Type of assay: functional. In general terms: A flow cytometer gives signals particle by particle.
Assay [2] concerns B16-F10. The experiment in a line: Induction of apoptosis in mouse B16F10 cells assessed as necrotic cells at IC50 after 72 hrs by annexin V-FITC/propidium iodide staining-based FACS analysis (reference value: 4.0 +/- 0.6%). It counts as functional.
The test system of assay [3] is B16-F10. As to the kind of experiment: Induction of apoptosis in mouse B16F10 cells assessed as total apoptotic cells at 2 X IC50 after 72 hrs by annexin V-FITC/propidium iodide staining-based FACS analysis (reference value: 13.7 +/- 2.7%). Type of assay: functional.
The subject of assay [4] is B16-F10. As to the kind of experiment: Induction of apoptosis in mouse B16F10 cells assessed as total apoptotic cells at IC50 after 72 hrs by annexin V-FITC/propidium iodide staining-based FACS analysis (reference value: 13.7 +/- 2.7%). Type of assay: functional.
The subject of assay [5] is B16-F10. The experiment in a line: Induction of apoptosis in mouse B16F10 cells assessed as late apoptotic cells at 2 X IC50 after 72 hrs by annexin V-FITC/propidium iodide staining-based FACS analysis (reference value: 9.8 +/- 2.2%). It counts as functional.
The test system of assay [6] is B16-F10. The experiment in a line: Induction of apoptosis in mouse B16F10 cells assessed as late apoptotic cells at IC50 after 72 hrs by annexin V-FITC/propidium iodide staining-based FACS analysis (reference value: 9.8 +/- 2.2%). Type of assay: functional.
Assay [7] has as its system B16-F10. The experiment in a line: Induction of apoptosis in mouse B16F10 cells assessed as early apoptotic cells at 2 X IC50 after 72 hrs by annexin V-FITC/propidium iodide staining-based FACS analysis (reference value: 3.9 +/- 0.4%). Type of assay: functional.
The test system of assay [8] is B16-F10. The experiment in a line: Induction of apoptosis in mouse B16F10 cells assessed as early apoptotic cells at IC50 after 72 hrs by annexin V-FITC/propidium iodide staining-based FACS analysis (reference value: 3.9 +/- 0.4%). It counts as functional.
Assay [9] deals with B16-F10. As to the kind of experiment: Induction of apoptosis in mouse B16F10 cells assessed as normal cells at IC50 after 72 hrs by annexin V-FITC/propidium iodide staining-based FACS analysis (reference value: 77.9 +/- 1.5%). Type of assay: functional.
Assay [10] has as its system B16-F10. As to the kind of experiment: Cytotoxicity against mouse B16F10 cells after 72 hrs by MTT assay. It counts as functional, cell-based. Particulars: B16-F10, 72 h. The method, boiled down: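 B16F10 cells (DMEM, 2 mM glutamine, 10% heat-inactivated FCS, penicillin/streptomycin; subconfluent) seeded at 11·10^3 per well and exposed to 0–80 µg/mL for 72 h. Compounds were diluted from a 10 mg/mL stock in 50% DMSO/PBS. MTT 0.5 mg/mL for 2 h, formazan dissolved in DMSO, absorbance at 550 nm. Viability is relative to untreated controls; IC50 from four assays of six replicates, mean ± S.E.M.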
Background: Formazan colour is commonly taken as a measure of viable cells.

Assay [11] concerns B16-F10. As to the kind of experiment: Induction of apoptosis in mouse B16F10 cells assessed as normal cells at 2 X IC50 after 72 hrs by annexin V-FITC/propidium iodide staining-based FACS analysis (reference value: 77.9 +/- 1.5%). It counts as functional.

Sequence of Protease (Q9YQ12 whole entry): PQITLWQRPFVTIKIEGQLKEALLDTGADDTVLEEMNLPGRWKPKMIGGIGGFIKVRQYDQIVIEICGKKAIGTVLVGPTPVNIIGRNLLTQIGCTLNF

As for `CC1(C)CC[C@]2(C(=O)O)CC[C@]3(C)C(=CC[C@@H]4[C@@]5(C)C[C@@H](OC(=O)CCC(=O)O)[C@H](O)C(C)(C)[C@@H]5CC[C@]43C)[C@@H]2C1`, the IC50 on Protease worked out at 3.5 µM.

With `CC(C)(CC(=O)O)CC(=O)O[C@@H]1C[C@]2(C)[C@H]3CC=C4[C@@H]5CC(C)(C)CC[C@]5(C(=O)O)CC[C@@]4(C)[C@]3(C)CC[C@H]2C(C)(C)[C@H]1OC(=O)CC(C)(C)CC(=O)O`, on Protease, the half-inhibitory concentration (IC50) was found to be 27.5 µM.

In the case of `CC1(C)CC[C@]2(C(=O)O)CC[C@]3(C)C(=CC[C@@H]4[C@@]5(C)CC[C@H](O)C(C)(C)[C@@H]5CC[C@]43C)[C@@H]2C1` [OLEANOLIC_ACID], the Activity in the assay with B16-F10 [1] came out at 8.7%; in the assay with B16-F10 [2], 10.1%; in the assay on B16-F10 [3], 41.5%; in the assay with B16-F10 [4], 44.6%; in the assay with B16-F10 [5], 12.4%; in the assay on B16-F10 [6], 28.2%. Besides, the Activity in the assay with B16-F10 [7] is reported as 29.1%; in the assay on B16-F10 [8], 16.4%; in the assay with B16-F10 [9] it was 44.9%; in the assay with B16-F10 [11], 49.8%. The IC50 in the assay on B16-F10 [10] amounted to 106 µM; on Protease it was 57.7 µM.

Consider `CC(C)(CC(=O)O)CC(=O)O[C@H]1CC[C@]2(C)[C@H]3CC=C4[C@@H]5CC(C)(C)CC[C@]5(C(=O)O)CC[C@@]4(C)[C@]3(C)CC[C@H]2C1(C)C`, for which the IC50 on Protease stood at 0.7 µM.

As for `CCCCCC(=O)O[C@@H]1C[C@]2(C)[C@H]3CC=C4[C@@H]5CC(C)(C)CC[C@]5(C(=O)OCc5ccccc5)CC[C@@]4(C)[C@]3(C)CC[C@H]2C(C)(C)[C@H]1OC(=O)CCCCC`, at Protease, the IC50 stood at 150 µM.

As for `CCCC(=O)O[C@@H]1C[C@]2(C)[C@H]3CC=C4[C@@H]5CC(C)(C)CC[C@]5(C(=O)OCc5ccccc5)CC[C@@]4(C)[C@]3(C)CC[C@H]2C(C)(C)[C@H]1O`, the IC50 on Protease was found to be 226 µM.

With `CC1(C)CC[C@]2(C(=O)O)CC[C@]3(C)C(=CC[C@@H]4[C@@]5(C)CC[C@H](OC(=O)CCCC(=O)O)C(C)(C)[C@@H]5CC[C@]43C)[C@@H]2C1`, the IC50 on Protease came to 0.56 µM.

Consider `CCCC(=O)O[C@@H]1C[C@]2(C)[C@H]3CC=C4[C@@H]5CC(C)(C)CC[C@]5(C(=O)O)CC[C@@]4(C)[C@]3(C)CC[C@H]2C(C)(C)[C@H]1OC(=O)CCC`, for which the IC50 at Protease was 31.2 µM.

In the case of `CCCCCCCCCCCC(=O)O[C@@H]1C[C@]2(C)[C@H]3CC=C4[C@@H]5CC(C)(C)CC[C@]5(C(=O)OCc5ccccc5)CC[C@@]4(C)[C@]3(C)CC[C@H]2C(C)(C)[C@H]1OC(=O)CCCCCCCCCCC`, at Protease, the concentration for half-maximal inhibition (IC50) was 73 µM.

As to `CC1(C)CC[C@]2(C(=O)O)CC[C@]3(C)C(=CC[C@@H]4[C@@]5(C)C[C@@H](OC(=O)c6ccccc6C(=O)O)[C@H](OC(=O)c6ccccc6C(=O)O)C(C)(C)[C@@H]5CC[C@]43C)[C@@H]2C1`, the IC50 on Protease stood at 2.3 µM.

`CC1(C)CC[C@]2(C(=O)OCc3ccccc3)CC[C@]3(C)C(=CC[C@@H]4[C@@]5(C)CC[C@H](O)C(C)(C)[C@@H]5CC[C@]43C)[C@@H]2C1`: the Activity with B16-F10 [1] amounted to 4.1%; in the assay on B16-F10 [2], 4.3%; in the assay with B16-F10 [3], 41.6%; with B16-F10 [4], 27.8%; with B16-F10 [5] it was 18.6%; with B16-F10 [6], 12.2%. The Activity was found to be 23% in the assay on B16-F10 [7], 15.6% in the assay with B16-F10 [8], 67.9% in the assay on B16-F10 [9] and 54.3% in the assay with B16-F10 [11]. Further, the half-inhibitory concentration (IC50) with B16-F10 [10] came to 52.2 µM.

On to `CC1(C)CC[C@]2(C(=O)OCc3ccccc3)CC[C@]3(C)C(=CC[C@@H]4[C@@]5(C)C[C@@H](OC(=O)c6ccccc6C(=O)O)[C@H](OC(=O)c6ccccc6C(=O)O)C(C)(C)[C@@H]5CC[C@]43C)[C@@H]2C1`, for which the concentration for half-maximal inhibition (IC50) at Protease came to 1.9 µM.

Take `CC1(C)CC[C@]2(C(=O)O)CC[C@]3(C)C(=CC[C@@H]4[C@@]5(C)C[C@@H](O)[C@H](O)C(C)(C)[C@@H]5CC[C@]43C)[C@@H]2C1` [MASLINIC ACID]: the Activity in the assay on B16-F10 [1] was determined as 2%; with B16-F10 [2], 11.7%; in the assay on B16-F10 [3], 89.8%; with B16-F10 [4], 74.9%; with B16-F10 [5] it was 21%; with B16-F10 [6], 54.2%. The Activity in the assay with B16-F10 [7] is given as 68.8%; with B16-F10 [8], 20.8%; with B16-F10 [9] it was 10.9%; in the assay on B16-F10 [11] it was 8.3%. The figures for the IC50 with B16-F10 [10] and at Protease were 36.2 µM and 62.7 µM, respectively.

`CC1(C)CC[C@]2(C(=O)O)CC[C@]3(C)C(=CC[C@@H]4[C@@]5(C)C[C@@H](OC(=O)CCC(=O)O)[C@H](OC(=O)CCC(=O)O)C(C)(C)[C@@H]5CC[C@]43C)[C@@H]2C1`: the half-inhibitory concentration (IC50) on Protease was determined as 1.9 µM.

As to `CC1(C)CC[C@]2(C(=O)O)CC[C@]3(C)C(=CC[C@@H]4[C@@]5(C)C[C@@H](OC(=O)CCCC(=O)O)[C@H](O)C(C)(C)[C@@H]5CC[C@]43C)[C@@H]2C1`, the IC50 on Protease turned out to be 3.2 µM.

As to `CC1(C)CC[C@]2(C(=O)OCc3ccccc3)CC[C@]3(C)C(=CC[C@@H]4[C@@]5(C)C[C@@H](OC(=O)CCC(=O)O)[C@H](O)C(C)(C)[C@@H]5CC[C@]43C)[C@@H]2C1`, the half-inhibitory concentration (IC50) on Protease came out at 15.6 µM.

For the compound `CC1(C)CC[C@]2(C(=O)O)CC[C@]3(C)C(=CC[C@@H]4[C@@]5(C)CC[C@H](OC(=O)c6ccccc6C(=O)O)C(C)(C)[C@@H]5CC[C@]43C)[C@@H]2C1`, at Protease, the concentration for half-maximal inhibition (IC50) is 0.31 µM.

Regarding `CC1(C)CC[C@]2(C(=O)O)CC[C@]3(C)C(=CC[C@@H]4[C@@]5(C)C[C@@H](OC(=O)CCCC(=O)O)[C@H](OC(=O)CCCC(=O)O)C(C)(C)[C@@H]5CC[C@]43C)[C@@H]2C1`, the IC50 on Protease turned out to be 1.4 µM.

Take `CC1(C)CC[C@]2(C(=O)OCc3ccccc3)CC[C@]3(C)C(=CC[C@@H]4[C@@]5(C)C[C@@H](OC(=O)CCCC(=O)O)[C@H](OC(=O)CCCC(=O)O)C(C)(C)[C@@H]5CC[C@]43C)[C@@H]2C1`: the half-maximal inhibitory concentration (IC50) on Protease turned out to be 3.9 µM.

On to `CC1(C)CC[C@]2(C(=O)O)CC[C@]3(C)C(=CC[C@@H]4[C@@]5(C)C[C@@H](OC(=O)c6ccccc6C(=O)O)[C@H](O)C(C)(C)[C@@H]5CC[C@]43C)[C@@H]2C1`, for which the IC50 at Protease is 14.2 µM.

For `CC1(C)CC[C@]2(C(=O)OCc3ccccc3)CC[C@]3(C)C(=CC[C@@H]4[C@@]5(C)C[C@@H](O)[C@H](O)C(C)(C)[C@@H]5CC[C@]43C)[C@@H]2C1` [BENZYL MASLINATE], the Activity with B16-F10 [1] was found to be 0.1%; with B16-F10 [2], 0.3%; in the assay on B16-F10 [3] it was 88.4%; with B16-F10 [4], 94.7%; with B16-F10 [5], 2.2%; in the assay with B16-F10 [6] it was 10.6%. Further, the Activity stood at 86.2% in the assay with B16-F10 [7], 84.2% with B16-F10 [8], 5% in the assay on B16-F10 [9] and 11.3% in the assay with B16-F10 [11]. Moreover, the half-maximal inhibitory concentration (IC50) in the assay on B16-F10 [10] turned out to be 19 µM.

`CC(C)(CC(=O)O)CC(=O)O[C@@H]1C[C@]2(C)[C@H]3CC=C4[C@@H]5CC(C)(C)CC[C@]5(C(=O)O)CC[C@@]4(C)[C@]3(C)CC[C@H]2C(C)(C)[C@H]1O`: the IC50 at Protease is 14.3 µM.

On to `CC1(C)CC[C@]2(C(=O)OCc3ccccc3)CC[C@]3(C)C(=CC[C@@H]4[C@@]5(C)C[C@@H](OC(=O)CCC(=O)O)[C@H](OC(=O)CCC(=O)O)C(C)(C)[C@@H]5CC[C@]43C)[C@@H]2C1`, for which the IC50 at Protease was 5.2 µM.

What is called IC50 is the concentration that inhibits the measured activity by half.
